From ChEMBL document CHEMBL1123352, “Anticonvulsant activity of 2- and 3-aminobenzanilides” (J Med Chem, 1986)
Activity calls are given as the source filed them. The calls are words filed in the database; no cut-off is given here.

What was measured:
[1] = tested on: Mus musculus; test: Compound for anticonvulsant activity against subcutaneous pentylenetetrazole-induced convulsions in mice after administration; type: functional; conditions: sc
In short: (§1)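 Male Carworth Farms No. 1 mice were dosed ip with compound in 30% PEG 400, at 30–600 mg/kg, and read at 30 min and 4 h. Pentylenetetrazole was given at 85 mg/kg as a 0.5% solution sc in the posterior midline. Protection meant no single episode of clonic spasms lasting at least 5 s over a 30-min observation.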

[2] = tested on: Mus musculus; test: Compound for anticonvulsant activity against maximal electroshock (MES)-induced seizures in mice after administration; type: functional
In short: (§2)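 Male Carworth Farms No. 1 mice were dosed ip with compound in 30% polyethylene glycol 400, at 30, 100 and 300 mg/kg and sometimes 600 mg/kg, and tested 30 min and 4 h later. A drop of 0.9% saline went in the eye, then 60-cycle AC at 50 mA was given for 0.2 s via corneal electrodes. Protection meant abolition of hind limb tonic extension.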

[3] = tested on: Mus musculus; test: Compound was tested for toxicity by rotarod assay method in mice 30 min after ip administration of 300 mg/kg; A=Active; type: organism-based; parameters: dose 300 mg/kg, route intraperitoneal; conditions: in vivo, 0.5 h
[4] = tested on: Mus musculus; test: Anticonvulsant activity against maximal electroshock (MES) induced seizures in mice 4 hours after ip administration of 600 mg/kg; A=Active; type: functional, organism-based; parameters: dose 600 mg/kg; in short: as §2
[5] = tested on: Mus musculus; test: Anticonvulsant activity against subcutaneous pentylenetetrazole induced convulsions in mice 30 min after ip administration of 600 mg/kg.; type: functional, organism-based; parameters: dose 600 mg/kg; in short: as §1
[6] = tested on: Mus musculus; test: Anticonvulsant activity against subcutaneous pentylenetetrazole induced convulsions in mice 4 hr after ip administration of 600 mg/kg.; type: functional, organism-based; parameters: dose 600 mg/kg; in short: as §1
[7] = tested on: Mus musculus; test: Compound was tested for toxicity by rotarod assay method in mice after intraperitoneal administration after 4 hours; A=Active; type: organism-based; conditions: in vivo, ip
[8] = tested on: Mus musculus; test: Anticonvulsant activity against maximal electroshock (MES) induced seizures in mice 30 minutes after ip administration of 300 mg/kg; A=Active; type: functional, organism-based; parameters: dose 300 mg/kg; in short: as §2
[9] = tested on: Mus musculus; test: Anticonvulsant activity against maximal electroshock (MES) induced seizures in mice 4 hours after ip administration of 600 mg/kg.; type: functional, organism-based; parameters: dose 600 mg/kg; in short: as §2
[10] = tested on: Mus musculus; test: Compound was tested for toxicity by rotarod assay method in mice 4 hours after ip administration of 600 mg/kg; NA=No activity; type: organism-based; parameters: dose 600 mg/kg, route intraperitoneal; conditions: in vivo
[11] = tested on: Mus musculus; test: Compound was tested for toxicity by rotarod assay method in mice 30 min after ip administration of 600 mg/kg; No activity; type: organism-based; parameters: dose 600 mg/kg, route intraperitoneal; conditions: in vivo, 0.5 h
[12] = tested on: Mus musculus; test: Anticonvulsant activity against maximal electroshock (MES) induced seizures in mice 30 minutes after ip administration of 600 mg/kg; A=Active; type: functional, organism-based; parameters: dose 600 mg/kg; in short: as §2
[13] = tested on: Mus musculus; test: Anticonvulsant activity against sc pentylenetetrazole induced convulsions in mice 30 minutes after ip administration of 600 mg/kg; A=Active; type: functional, organism-based; parameters: dose 600 mg/kg; in short: as §1

Structure (SMILES)	ED50 [1] [mg/kg]	ED50 [2] [mg/kg]	Toxicity [3]	Anticonvulsant activity [4]	Anticonvulsant activity [5]	Anticonvulsant activity [6]	Toxicity [7]	Anticonvulsant activity [8]	Anticonvulsant activity [9]	Toxicity [10]	Toxicity [11]	Anticonvulsant activity [12]	Anticonvulsant activity [13]
CCCC(CCC)C(=O)O [VALPROIC ACID]	149	272											
CC(C)c1ccccc1NC(=O)c1cccc(N)c1			Active	Active	inactive	inactive	Active	Active					
Cc1ccc(NC(=O)c2cccc(N)c2)cc1C						inactive			inactive	Not Active	Not Active	Active	Active
